Compound activity: PubChem BioAssay, several laboratories
This is a sample that favours compounds with a hit; in the whole collection about 1% have one here.
TLR9-MyD88 block – inhibitors of TLR9-MyD88 association in cells, primary screen, cell-based, CHO, BLA complementation, fluorescence. CCF4 FRET ratio. inhibition, % at 4.98 µM. hit rate 0.21% among 340,000. AID 504734, 2011;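 active = inhibition above the mean over all tested compounds plus 3 SD, cut at about 21% in these data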;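 also: 0% = DMSO only wells and 100% = clavulanate BLA inhibitor control wells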
Hsp70 act – Hsp70 transcriptional activators, primary screen, cell-based, HeLa, Hsp70 promoter luciferase, luminescence, 10 µM; HeLa Hsp70 promoter luciferase reporter; scaled: vehicle 0, proteasome-inhibitor control 100%; hit rate 0.04% among 200,000; activation, % at 10 µM;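 active = activation above the mean across all tested compounds plus 3 SD, cutoff set per campaign, cut at about 5.5% in these data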;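 also: 100% = MG132 at 30 µM as the positive control and 0% = DMSO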
MT stabilize HCS – microtubule stabilizers in HeLa cells, primary screen, imaging, high-content imaging; HeLa tubulin immunostaining HCS, 24 h; share of cells brighter than vehicle mean+2SD; % tubulin-high responders, % at 10 µM; hit rate 0.83% among 200,000; AID 2205, 2009;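 active = plate Z-score above 3 for both tubulin-high and condensed-nucleus cell shares, with cell loss under 80%, at 10 µM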;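 also: anti alpha tubulin signal scored within the nucleus-defined area of each cell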
TLR4-MyD88 BLA – inhibitors of TLR4-MyD88 association in cells, primary screen, cell-based, HeLa CL3-4, BLA complementation, FRET ratio; Toll-like receptor 4 (Homo sapiens) + Myeloid differentiation primary response protein …; HeLa CL3-4 TLR4/MyD88 BLA complementation; inhibition, % at 8.4 µM; hit rate 0.18% among 200,000; in the data active = inhibition above about 25%;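 also: 0% = vehicle and 100% = reference inhibitor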
NOD2-RIPK2 inh – NOD2-RIPK2 binding disruptors in cells, primary screen, fluorescence, CHO cells, BLA complementation; Receptor-interacting serine/threonine-protein kinase 2 (Homo sapiens), O43353; CCF4 ratio; inhibition, % at 4.98 µM; hit rate 0.38% among 360,000; AID 624267, 2012; in the data active = inhibition above about 21%;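 also: 0% = vehicle only and 100% = reference blocker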
bCat nuc transl – modulators of beta-catenin nuclear translocation, primary screen, imaging, HeLa cells, immunofluorescence, high-content; nuclear translocation activity, % at 5 µM; hit rate 0.3% among 190,000; AID 1665, 2009;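 active = nuclear translocation activity above 50% at 5 µM, with a well cell count of 50 or more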;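 also: per-cell ratio of nuclear to cytoplasmic median beta-catenin stain intensity; plate controls were DMSO negative control for no effect and GSK-3 inhibitor IX positive control for full effect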
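Assay system: human HeLa cells, native beta-catenin; doses: 5 µM primary, 0.02–20 µM confirmation; incubation: compound treatment 24 h, 37°C, 5% CO2; technique: fluorescence imaging of beta-catenin antibody stain plus DAPI; measure: % activation, nuclear-to-cytoplasmic median beta-catenin signal ratio per cell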
TLR4-MyD88 conf – TLR4-MyD88 association inhibitors, retest, confirmation, cell-based, HeLa CL3-4, BLA complementation, FRET ratio; shares compounds with TLR4-MyD88 BLA; CCF4 FRET ratio; AID 941, 2007; inhibition, % at 8.4 µM; hit rate 50% among 350;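 active = mean inhibition across three repeat runs above about 25% carried over from the earlier screen, limit read from the data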;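 also: plate controls were DMSO only for no effect and clavulanic acid blocking BLA at full dose for full effect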
BLA inhibitor ct – inhibits beta-lactamase activity, counter-screen to TLR4-MyD88 binding inhibitors; inhibition, % at 8.4 µM; hit rate 63% among 350; AID 1237; HeLa BLA reporter, CCF4 FRET ratio; shares compounds with TLR4-MyD88 BLA;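 active = mean inhibition over three repeats above about 26% taken from the earlier screen, limit read from the data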;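 also: HeLa cells stably expressing beta-lactamase reporter as counterscreen for TLR4-MyD88 inhibitors; 0% = DMSO and 100% = clavulanic acid full inhibition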
TLR9-MyD88 conf – TLR9-MyD88 association inhibitors, retest, confirmation, cell-based, CHO, BLA complementation, fluorescence, triplicate | shares compounds with TLR9-MyD88 block | CCF4 FRET ratio | inhibition, % at 4.98 µM | hit rate 51% among 680 | AID 540250, 2011;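 active = mean inhibition across three repeats above about 21% taken from the earlier screen, limit read from the data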;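 also: blue over green emission ratio reports constitutive TLR9 MyD88 association via BLA complementation; 0% = DMSO vehicle wells and 100% = clavulanate BLA inhibitor wells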
Target sequence (Q9NR96 whole entry, looked up): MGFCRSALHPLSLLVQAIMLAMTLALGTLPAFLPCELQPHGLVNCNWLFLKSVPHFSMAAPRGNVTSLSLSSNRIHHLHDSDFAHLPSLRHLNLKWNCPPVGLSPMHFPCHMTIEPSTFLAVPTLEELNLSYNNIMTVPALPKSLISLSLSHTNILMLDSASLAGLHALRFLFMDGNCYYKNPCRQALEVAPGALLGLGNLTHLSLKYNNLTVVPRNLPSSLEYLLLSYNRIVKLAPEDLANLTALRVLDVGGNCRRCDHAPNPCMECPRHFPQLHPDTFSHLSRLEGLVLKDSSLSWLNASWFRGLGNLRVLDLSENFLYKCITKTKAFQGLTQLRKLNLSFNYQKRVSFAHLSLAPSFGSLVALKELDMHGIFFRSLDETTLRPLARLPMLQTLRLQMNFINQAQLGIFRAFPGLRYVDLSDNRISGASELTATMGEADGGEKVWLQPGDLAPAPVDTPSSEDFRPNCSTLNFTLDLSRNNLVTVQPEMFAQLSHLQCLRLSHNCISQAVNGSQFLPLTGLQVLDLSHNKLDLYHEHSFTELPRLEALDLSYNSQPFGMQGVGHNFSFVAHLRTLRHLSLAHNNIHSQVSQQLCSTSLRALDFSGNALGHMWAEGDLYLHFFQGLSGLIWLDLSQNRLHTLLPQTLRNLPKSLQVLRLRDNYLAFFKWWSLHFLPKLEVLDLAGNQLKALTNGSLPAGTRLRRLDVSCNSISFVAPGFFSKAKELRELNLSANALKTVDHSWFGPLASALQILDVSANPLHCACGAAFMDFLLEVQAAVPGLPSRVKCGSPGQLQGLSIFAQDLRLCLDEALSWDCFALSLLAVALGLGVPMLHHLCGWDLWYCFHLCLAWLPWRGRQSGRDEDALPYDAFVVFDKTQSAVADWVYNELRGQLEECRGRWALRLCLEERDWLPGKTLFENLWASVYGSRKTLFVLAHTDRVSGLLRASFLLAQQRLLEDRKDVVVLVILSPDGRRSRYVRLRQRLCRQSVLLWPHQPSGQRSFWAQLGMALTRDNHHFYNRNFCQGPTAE
BLA counter-1 – beta-lactamase reporter inhibitors in CHO cells, artefact control for TLR9-MyD88 binding inhibitor project, cell-based, fluorescence. shares compounds with TLR9-MyD88 block. CHO-BLA cells, CCF4 FRET ratio, BLA reporter. inhibition, % at 4.98 µM. hit rate 7% among 680;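 active = mean inhibition above a 50% cutoff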;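 also: counterscreen of TLR9-MyD88 hits on CMV-driven BLA in CHO-K1 cells; 0% = DMSO alone and 100% = clavulanate blocking BLA; higher means less blue over green ratio so more BLA blockade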
TLR9 CHO cytotox – CHO cell viability loss – luminescence, single concentration, cytotoxicity control for TLR9-MyD88 binding inhibitor project; AID 588336, 2011; inhibition, % at 4.98 µM; TLR9-MyD88 CHO cells cytotoxicity; shares compounds with TLR9-MyD88 block; hit rate 39% among 680; in the data active = inhibition above about 11%
NOD2 RIPK2 conf – NOD2-RIPK2 binding disruptors, retest, confirmation, fluorescence, CHO cells, BLA complementation, triplicate. shares compounds with NOD2-RIPK2 inh. CCF4 FRET. inhibition, % at 4.98 µM. hit rate 70% among 1,200;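 active = mean inhibition across replicates above a set limit taken from the earlier primary screen, cut at about 21% in these data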;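 also: 0% = DMSO-only wells and the high end = clavulanate BLA-blocked wells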
BLA counter-2 – counter-screen for NOD2-RIPK2 interaction inhibitors: BLA reporter | hit rate 57% among 1,200 | AID 624371 | inhibition, % at 4.98 µM | CHO BLA reporter, CCF4 FRET ratio, counterscreen | shares compounds with NOD2-RIPK2 inh;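 active = mean inhibition above the low-control mean inhibition plus three low-control SD, cut at about 11% in these data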;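 also: 0% = DMSO only wells and 100% = clavulanate high control wells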
Numbers without * were called inactive; nt = no result shown.

SMILES | TLR9-MyD88 block | Hsp70 act | MT stabilize HCS | TLR4-MyD88 BLA | NOD2-RIPK2 inh | bCat nuc transl | TLR4-MyD88 conf | BLA inhibitor ct | TLR9-MyD88 conf | BLA counter-1 | TLR9 CHO cytotox | NOD2 RIPK2 conf | BLA counter-2
O=C(OCCN1C(=O)c2cccc3c(N4CCOCC4)ccc(c23)C1=O)c1ccccc1Cl | 40* | 0 | 14* | 41* | 53* | nt | 46* | 65* | nt | nt | nt | 54* | 60*
COc1ccc(C(=O)c2sc3nc(C)cc(-c4cccs4)c3c2N)cc1 | 56* | 0 | 2 | 34* | 64* | -2 | 14 | 20 | 45* | 46 | 2 | 37* | 71*
CC(=O)n1c2ccccc2c2ccccc21 | 4 | 0 | 3 | -12 | 4 | nt | nt | nt | nt | nt | nt | nt | nt
CC(C)C[C@@H]1O[C@H](C(C)C)Cc2[nH][nH]c(=O)c21 | nt | nt | nt | nt | -7 | nt | nt | nt | nt | nt | nt | nt | nt
CCNc1ccc2c(Cl)cc(=O)oc2c1 | 34* | 0 | 3 | 32* | 30* | 0 | 21 | 36* | nt | nt | nt | 44* | 32*
CCc1ccc(/C(C)=N\Nc2ccc([N+](=O)[O-])cc2)cc1 | 31* | 1 | 2 | 32* | 30* | 1 | 32* | 55* | 23* | 22 | -4 | 41* | 46*
COc1cc(C(=O)Nc2ccc(Nc3ccccc3)cc2)cc(OC)c1OC | -5 | nt | nt | nt | 1 | nt | nt | nt | nt | nt | nt | nt | nt
COc1ccc(Cn2cc3c(-c4ccc(F)cc4)nnc-3c3cc(OC)c(OC)cc32)cc1 | 50* | 0 | 6 | 28* | 63* | -1 | 25* | 41* | 31* | 35 | -1 | 66* | 72*
CCc1cccc(C)c1NC(=O)COC(=O)c1c2c(nc3ccccc13)/C(=C\c1cccs1)CCC2 | -9 | 0 | 5 | -10 | 1 | nt | nt | nt | nt | nt | nt | nt | nt
C/C(=N\Nc1ccc([N+](=O)[O-])cc1)c1ccco1 | 30* | 1 | 3 | 29* | 25* | -2 | 27* | 42* | 14 | 17 | 1 | 36* | 41*
CCC(=NOCc1ccccc1)C(=O)NNS(=O)(=O)c1ccc(C)cc1 | 4 | nt | nt | nt | 5 | nt | nt | nt | nt | nt | nt | nt | nt
CN1C[C@@H]2[C@@H]3C(=O)N(C)C(=O)[C@@H]3[C@](C)(C1=O)N2C(=O)c1ccc(C(F)(F)F)cc1 | -6 | nt | nt | nt | -8 | nt | nt | nt | nt | nt | nt | nt | nt
Cc1c(Nc2cc(Cl)c3nonc3c2[N+](=O)[O-])c(=O)n(-c2ccccc2)n1C | 50* | 2 | 3 | 38* | 84* | nt | 29* | 2 | 48* | 7 | 98* | 56* | 31*
CCCCCCCCN1C(=O)[C@H](CC(=O)NCCCOCCCC)C[C@@]2(C(=O)OC)CCCCC=C12 | nt | nt | nt | nt | 2 | nt | nt | nt | nt | nt | nt | nt | nt
O=S1(=O)CCN(CCCCc2ccccc2)CC1 | -2 | nt | nt | nt | -14 | nt | nt | nt | nt | nt | nt | nt | nt
CC/C(=N\Nc1ccc([N+](=O)[O-])cc1)c1ccccc1 | 22* | 0 | 3 | 31* | 27* | 1 | 18 | 35* | 12 | 15 | 1 | 38* | 40*
CCN(CC)c1ccc2cc(-c3nc4ccccc4n3C)c(=O)oc2c1 | 33* | 0 | 29* | 49* | 44* | 66* | 58* | 87* | 41* | 49 | 39* | 69* | 75*
COc1cc(CN2CCC(CCC(=O)NC3CC3)CC2)cc(Cl)c1OC | -4 | nt | nt | nt | -6 | nt | nt | nt | nt | nt | nt | nt | nt
O=[N+]([O-])c1ccc(-c2ccc(/C=N/Nc3nc(NCc4ccccc4)nc(N4CCOCC4)n3)o2)cc1 | 36* | 0 | 10 | 55* | 10 | 0 | 47* | 76* | 29* | 31 | 3 | nt | nt
CC(=O)OC[C@]1(OC(C)=O)C[C@@]23CC[C@H]4[C@@](C)(CCC[C@@]4(C)C(=O)O)[C@@H]2CC[C@@H]1C3 | 6 | 0 | 2 | -8 | -1 | nt | nt | nt | nt | nt | nt | nt | nt
CCN(CC)c1ccc(-c2nc3cnccn3c2NC2CCCC2)cc1 | 36* | 0 | 2 | 52* | 22* | -1 | 31* | 61* | 37* | 40 | 1 | 56* | 66*
Cc1cc(C)c(CN2CCN(C(=O)CC[C@H]3O[C@@H](n4ccc(=O)[nH]c4=O)[C@H](O)[C@@H]3O)CC2)c(C)c1 | nt | nt | nt | nt | -7 | nt | nt | nt | nt | nt | nt | nt | nt
CCCC[C@@H]1CNC(=O)C(=O)N1CCc1cccc(F)c1 | nt | nt | nt | nt | 1 | nt | nt | nt | nt | nt | nt | nt | nt
CC1(C(=O)O)CCCN1C(=O)c1cccc(OC(F)(F)F)c1 (stereo unspecified) | nt | nt | nt | nt | 2 | nt | nt | nt | nt | nt | nt | nt | nt
CCc1cc2c(-c3ccccc3)cc(=O)oc2cc1OC(C)C(C)=O (stereo unspecified) | 2 | nt | nt | nt | 8 | nt | nt | nt | nt | nt | nt | nt | nt
Cc1ccc(-c2csc3ncnc(SCC(=O)Nc4nnc(C)s4)c23)cc1 | -15 | 0 | 1 | -9 | -10 | -2 | nt | nt | nt | nt | nt | nt | nt
